# Screening results as filed in PubChem.
# PPC-1+TRAIL kill = PPC-1 cancer cell killing with TRAIL present; PPC-1 cells + TRAIL, ATPLite viability luminescence; cell killing (% activity), % at 4 µM or 5 µM; actives 0.41% (n = 220,000); AID 1443;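 active = cell killing above 50% in the first pass at 4 µM, then a duplicate retest at 5 µM averaging 50% or more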
# FLuc stim CS = affects firefly luciferase, flagging false hits in luciferase stimulation screens | ATPlite luciferase biochemical, luminescence, 10 min; 0 = ATP-free wells, 1 = DMSO control | 200,000 tested, under 10 active | activation factor at 10 µM | P08659 | AID 1027;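 active = luciferase activation factor, scaled between plate controls, of at least 2 with compound at 10 µM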
# Target sequence (P08659 whole entry, looked up): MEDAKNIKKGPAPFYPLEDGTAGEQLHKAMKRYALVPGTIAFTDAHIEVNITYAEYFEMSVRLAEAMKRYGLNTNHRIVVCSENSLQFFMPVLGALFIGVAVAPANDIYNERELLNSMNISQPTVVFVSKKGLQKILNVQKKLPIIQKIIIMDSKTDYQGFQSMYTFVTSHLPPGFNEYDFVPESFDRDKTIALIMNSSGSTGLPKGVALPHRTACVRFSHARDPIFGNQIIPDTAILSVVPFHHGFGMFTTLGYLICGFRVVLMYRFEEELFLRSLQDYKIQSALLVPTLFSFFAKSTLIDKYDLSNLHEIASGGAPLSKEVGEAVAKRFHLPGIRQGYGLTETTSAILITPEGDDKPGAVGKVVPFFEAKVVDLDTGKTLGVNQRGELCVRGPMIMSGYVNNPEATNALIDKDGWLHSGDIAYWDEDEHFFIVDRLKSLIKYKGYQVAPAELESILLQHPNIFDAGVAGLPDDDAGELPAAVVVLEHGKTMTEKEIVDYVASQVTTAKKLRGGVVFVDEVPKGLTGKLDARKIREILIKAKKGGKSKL
#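 Material: Luciferase/luciferin reagent mix | Doses: Test compounds dosed from 2 mM stocks in 100% DMSO | Timing: 10 min incubation after luciferase reagent addition, room temperature | Measured by: Luminescence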
# TRAIL sens C8 = caspase-8 TRAIL sensitization. NB7+C8 cells + TRAIL, ATPlite viability luminescence. inhibition (viability loss, TRAIL sensitization), % at 10 µM. actives 1% (n = 360,000);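 active = compounds causing at least 50% loss of cell viability in the single-dose screen, relative to plate controls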
# FLuc inhib CS = Photinus pyralis luciferase inhibition counter-screen; actives 1.5% (n = 200,000); ATPLite firefly luciferase biochemical luminescence, 10 min; AID 1006; inhibition, % at 10 µM; P08659;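 active = inhibition above about 50% when tested at 10 µM, limit read from the data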
# A number is an active result; - = inactive; . = no result shown. An excerpt weighted towards active compounds, which were near 1.6% of everything screened.
SMILES,PPC-1+TRAIL kill,FLuc stim CS,TRAIL sens C8,FLuc inhib CS
COc1ccc(-c2cc(-c3cc(C)ccc3O)[nH]n2)cc1,-,-,-,-
O=c1[nH]c(=S)[nH]c2c1C(c1ccc(Cl)c(Cl)c1)OC(CCc1ccccc1)C2 (centres undefined),.,.,59,.
Clc1ccc(-c2cc(-c3ccccc3)on2)cc1,.,.,-,.
CCCCCCCCN1C(=O)[C@H](CC(=O)NCCCN2CCCC2=O)C[C@@]2(C(=O)OC)CC(C)(C)CC=C12,.,.,-,.
CCCC(=O)Nc1nc2ccc(NC(=O)c3ccccc3F)cc2s1,-,-,-,-
Cc1nn(-c2ccccc2)c2nc(N)c(C#N)c(-c3ccc(F)cc3)c12,-,-,58,-
c1ccc2c(NCCc3c[nH]c4ccccc34)c3ccccc3nc2c1,.,.,75.3,.
O=C(Nc1nc2ccc(S(=O)(=O)N3CCCC3)cc2s1)c1ccccn1,-,-,-,-
CC(/C=N/NC(=O)c1cccs1)=C\c1ccco1,-,-,-,56.7
Cc1cc(OC(C)C(=O)N2C[C@H]3C[C@@H](C2)c2cccc(=O)n2C3)c2c(C)c(C)c(=O)oc2c1 (some centres undefined),.,.,-,.
COC(=O)C[C@@H]1CC[C@@H](NS(=O)(=O)c2ccc(OC)cc2)[C@@H](CO)O1,.,.,-,.
O=C1c2ccccc2C(Nc2ccc3c(c2)OCO3)N1Cc1ccc2c(c1)OCO2 (centres undefined),-,-,-,-
Cc1nc2ccc(-c3nc4ccccc4o3)cc2[nH]1,-,-,-,63
O=C(N/N=C/c1ccc(F)cc1)c1ccccc1,-,-,-,75.4
COc1ccc(-c2csc(C)n2)cc1OC,-,-,-,-
Cc1ccccc1-c1nnc(-c2cccc3ccccc23)o1,.,.,51.4,.
Cc1[nH]c(=O)sc1C(=O)NCc1ccc([N+](=O)[O-])cc1,.,.,-,.
O=C1c2ccccc2C(Nc2cccnc2)N1Cc1ccc2c(c1)OCO2 (centres undefined),64.7,-,-,-
COc1cc(NC(=O)COc2ccc(-n3ccnc3)cc2)cc(OC)c1,-,-,-,-
O=C(N/N=C/c1ccccc1C(F)(F)F)c1ccc(O)cc1,-,-,-,55
O=C(c1ccncc1)N(Cc1cc2ccccc2[nH]c1=O)C1CCCCC1,-,-,76.1,-
Cc1ccc2nc(-c3ccc(F)cc3)c(Cc3ccccc3C(F)(F)F)n2c1,.,.,-,.
CCOC(=O)c1nc(C)sc1-c1ccnn1S(=O)(=O)c1cccc(Cl)c1,-,.,-,.
N#CCCN(Cc1cccnc1)C(=S)NC(=O)C1CC1,-,-,.,-
COc1ccc(-c2cc(C(=O)N3CCCC3)no2)cc1,.,.,62,.
SMILES,PPC-1+TRAIL kill,FLuc stim CS,TRAIL sens C8,FLuc inhib CS
O=C(Nc1ccc2c(c1)OCCO2)c1cccc(C(=O)Nc2ccc3c(c2)OCCO3)c1,.,.,-,.
C#CCSc1n[nH]c(=O)n1-c1cccc(C(F)(F)F)c1,-,.,-,.
O=C1C(Cl)=C(NCc2cccnc2)C(=O)c2ccccc21,.,.,80.0,.
O=C(c1ccc(N2CCOCC2)cc1)c1cccs1,-,-,-,66
O=C(Nc1ncccn1)c1cc(-c2ccc(F)cc2)nc2ccccc12,-,-,-,-
CCN(CC)c1ccc(S(=O)(=O)N2CCOCC2)cc1NC(=O)COC(=O)C1=COCCO1,.,.,-,.
Cc1nc(-c2ccc(NC(=O)c3ccco3)cc2)cs1,.,.,94,.
CCc1ccc2oc(-c3cc(N)ccc3Cl)nc2c1,-,-,47.0,56.5
CCc1nc2ccc(C(=O)N3CCN(c4ccccc4)CC3)cn2c1N(CCC(C)C)CCN(C)C,.,.,-,.
CNC(=O)c1ccsc1NC(=O)c1ccc2c(c1)CCCC2,-,-,-,74.3
Cc1cc(N/C=C/C(=O)c2cccs2)ccc1F,-,-,-,80.0
Cc1ccc2nc(-c3cc(-c4ccccc4)no3)cn2c1,-,.,57.1,.
Cc1ccc2nc(-c3cc(N)cc(N)c3)oc2c1,-,-,76,94
CCC(=O)Nc1cccc(NC(=O)c2cc3ccccc3o2)c1,-,-,-,53.6
Cc1ccn2cc(-c3ccc(NC(=O)c4ccco4)cc3)nc2c1,-,-,-,55
CCN(CC)c1ccc(NC(=O)Nc2cccc(C(C)=O)c2)cc1,-,-,-,51.8
S=C(c1ccc(-c2cccc(Cl)c2)o1)N1CCCCC1,-,-,-,54
Nc1ccc2oc(-c3cc(Br)ccc3Cl)nc2c1,-,-,-,-
Cc1cccc(/C(N)=N/OC(=O)Cc2ccccc2)c1,-,-,-,-
CC(C)(C)c1ccc(/C=C/C(=O)NC2=NCCS2)cc1,-,-,52.2,-
Cc1cc(C(=O)Nc2ccc3c(c2)OCCO3)c2ccccc2n1,-,-,-,-
COc1ccccc1C(=O)NCCC(=O)NCC(c1ccccc1)N(C)C (centres undefined),.,.,-,.
O=C(Nc1c(Cl)cccc1Cl)C1CCN(C(=O)c2cccs2)CC1,.,.,-,.
CCOC(=O)c1sc(NC(=O)c2cccc(S(=O)(=O)N3CCc4ccccc43)c2)c(C#N)c1C,-,.,46.2,.
C/C(=N\NC(=O)COc1ccc(C(C)(C)C)cc1)c1ccc(-n2ccnc2)cc1,-,-,59,80
SMILES,PPC-1+TRAIL kill,FLuc stim CS,TRAIL sens C8,FLuc inhib CS
Cc1cc(NC(=O)c2ccc(S(=O)(=O)N(C)C)cc2)no1,-,-,-,-
O=C(/C=C/c1ccc([N+](=O)[O-])cc1)Nc1cccc(S(=O)(=O)NC2=NCCCCC2)c1,.,.,-,.
COc1ccc(-c2nn(-c3ccccc3)cc2C(=O)Nc2ccc(C(=O)O)cc2)cc1OC,.,.,-,.
CCN1CCN(c2ccc(S(=O)(=O)N3CCCCC3)cc2NC(=O)/C=C/c2ccc(OC(F)F)cc2)CC1,.,.,56.4,.
Nc1nc(-c2cccnc2)nc2sc3c(c12)CCCC3,-,-,60,85
CCOC(=O)c1sc(-c2ccc(Cl)cc2Cl)nc1O,-,.,-,.
CN(CC(=O)Nc1ccc(Cl)c(Cl)c1)C1CCCCC1,.,.,-,.
O=C(Nc1ccccc1C(=O)O)c1ccc(Cl)c(S(=O)(=O)N2CCOCC2)c1,-,-,-,60
Cc1ccc2nc(N3C(=O)CNC3=S)sc2c1,-,.,-,.
Cc1cc2nc(-c3ccc(SCC(=O)N4CCc5ccccc54)nc3)[nH]c2cc1C,-,-,81,82
Cn1c2ccccc2c(=O)c2ccc(C#CC3(O)CCCCC3)cc21,.,.,85.5,.
O=C(CCl)N1N=C(c2cccs2)CC1c1ccco1 (centres undefined),-,-,91,-
COc1ccc(Nc2cccccc2=O)cc1,-,-,-,-
COc1cccc(C(=O)Nc2cccc(-c3ccc(N4CCOCC4)nn3)c2)c1OC,.,.,67,.
Cc1nnc(SCC(=O)Nc2cc(-c3cc(C)c(C)cc3C)nn2-c2ccccc2)s1,-,-,-,-
COc1ccc(OC)c(NC(=O)c2nc(S(=O)(=O)Cc3ccccc3)ncc2Cl)c1,.,.,95.9,.
O=C(Nc1ccccc1)Nc1ccc2ocnc2c1,-,-,-,61
CC(C)N(C(=O)N1CCN(c2ccnc3cc(Cl)ccc23)CC1)C(C)C,.,.,-,.
CC1CCC(C(C)C)C(OC(=O)Cn2c(-c3ccc(F)cc3)[n+](C)c3ccccc32)C1 (centres undefined),-,-,-,-
CCCOc1ccc(CSc2nc3ccccc3[nH]2)cc1,-,-,53,64
CN(C)CCCNc1ncnc2c1cnn2-c1ccccc1,-,-,-,-
O=C(CCNC(=O)c1ccc(Cl)cc1)NCc1ccco1,.,.,-,.
O=C(N/N=C/c1ccccc1)c1n[nH]c2c1CCCC2,-,-,-,75
